Measured values of several laboratories.
Compare with care: the assays were run in different laboratories.
Read-out: cell growth or viability

`Nc1nc2sc(CCc3ccc(C(=O)N[C@@H](CCC(=O)O)C(=O)O)cc3)cc2c(=O)[nH]1` gave an IC50 of greater than 1 µM (R2/PCFT4; 96 h, pH 7.2).
For `OCc1ccc2c(c1C#Cc1ccc(O)cc1)C(c1ccc(O)cc1)(c1ccc(O)cc1)c1cc(O)ccc1-2`, the IC50 was greater than 50 µM (HUVEC; MTT; 48 h).
For `CCCCN(Cc1ccc(C(=O)NO)cc1)C(=O)Nc1ccccc1`, the IC50 was 9.05 µM (HAL-01; ATP luminescence; 72 h).
For `CC(C)C[C@H](NC(=O)[C@H](Cc1ccccc1)NC(=O)c1cnccn1)B(O)O`, the IC50 was 0.0071 µM (Ishikawa; ATP luminescence).
For `O=C(/C=C/C=C/c1ccc2c(c1)OCO2)N1CCCCC1`, the IC50 was 41.6 µg/mL (HUVEC; MTT; 48 h).
For `COc1cc(Nc2nccc(-c3cnn4nc(OC)ccc34)n2)cc(C(F)(F)F)c1`, the IC50 was 0.93 µM (HCC38; ATP luminescence).
`COc1cccc2c1C(=O)c1c(O)c3c(c(O)c1C2=O)C[C@@](O)(C(=O)CO)C[C@@H]3O[C@H]1C[C@H](N)[C@H](O)[C@H](C)O1` gave an IC50 of 2 µg/mL (HUVEC; MTT; 48 h).
`COC1=C2C[C@@H](C)C[C@H](OC)[C@H](O)[C@@H](C)/C=C(\C)[C@H](OC(N)=O)[C@@H](OC)/C=C\C=C(/C)C(=O)NC(=CC1=O)C2=O` has an IC50 of 0.041 µM (HUVEC; MTT).
`Nc1nc2sc(CCCCCCCc3ccc(C(=O)N[C@@H](CCC(=O)O)C(=O)O)cc3)cc2c(=O)[nH]1` has an IC50 of greater than 1 µM (R2/PCFT4; 96 h, pH 7.2).
For `CN1c2ccccc2C(=O)N2[C@H](C(=O)Nc3ccc(/C=C/C(=O)NO)cc3)Cc3c([nH]c4ccccc34)[C@@H]12`, the IC50 was 7.4 µM (HUVEC).
With `Nc1nc2sc(CCCCCc3ccc(C(=O)N[C@@H](CCC(=O)O)C(=O)O)cc3)cc2c(=O)[nH]1` the IC50 was greater than 1 µM (R2/PCFT4; 96 h, pH 7.2).
For `CCOc1cc(-c2nc3ccc(C)cc3[nH]2)ccc1O`, the IC50 was 32.8 µM (C26; MTT; 48 h).
For `O=C(Nc1cccc2cccnc12)c1cnccn1`, the IC50 was greater than 30 µM (HFF-1; MTT).
The IC50 of `CCCON(Cc1ccc(C(=O)NO)cc1)C(=O)Nc1ccc(N(C)C)cc1` is reported as 13.8 µM (HAL-01; ATP luminescence; 72 h).
